Experimental data from ChEMBL document CHEMBL4334471, “Discovery of 1,8-disubstituted-[1,2,3]triazolo[4,5-c]quinoline derivatives as a new class of Hippo signaling pathway inhibitors” (Bioorg Med Chem Lett, 2019).

Columns and labels:
A549 = assay: Inhibition of hippo signalling protein in human A549 cells cotransfected with CTGF promoter-driven firefly luciferase and CMV promoter-driven renilla luciferase gene incubated for 24 hrs by dual-luciferase gene assay; format: cell-based
In short: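 Dual-luciferase reporter read-out in A549-CTGF cells after 24 h culture with compound. Firefly luciferase is expressed relative to DMSO-treated cells, set as 1. Screening used 10 µM. Values are mean ± SEM of three independent experiments.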

[1] = biological target: Bone morphogenetic protein receptor type-2 (Homo sapiens) (UniProt Q13873); assay: Inhibition of recombinant human BMPR2 (172 to 734 residues) assessed as residual activity at 10 uM using myelin basic protein as substrate incubated for 120 mins in presence of [gamma-33ATP] by scintillation counting based radiometry assay relative to control
[2] = system: Serine/threonine-protein kinase B-raf (Homo sapiens), P15056 [V600E]; assay: Inhibition of recombinant full length human B-Raf V599E mutant (416 to end residues) assessed as residual activity at 10 uM using myelin basic protein as substrate incubated for 40 mins in presence of [gamma-33ATP] by scintillation counting based radiometry assay relative to control
[3] = biological target: Casein kinase 2 (Homo sapiens) (UniProt P67870+P68400+P19784+Q8NEV1); assay: Inhibition of recombinant human CK2 assessed as residual activity at 10 uM in presence of [gamma-33ATP] by scintillation counting based radiometry assay relative to control; format: protein assay
[4] = biological target: Death-associated protein kinase 1 (Homo sapiens) (UniProt P53355); assay: Inhibition of recombinant human DAPK1 (1 to 296 residues) assessed as residual activity at 10 uM KKLNRTLSFAEPG as substrate incubated 40 mins in presence of [gamma-33ATP] by scintillation counting based radiometry assay relative to control
[5] = biological target: Inhibitor of nuclear factor kappa-B kinase subunit beta (Homo sapiens) (UniProt O14920); assay: Inhibition of full length human IKKbeta assessed as residual activity at 10 uM using peptide as substrate after 40 mins by [gamma-33ATP] radiometric assay relative to control
[6] = biological target: Serine/threonine-protein kinase STK11 (Homo sapiens) (UniProt Q15831); assay: Inhibition of recombinant human LKB1 assessed as residual activity at 10 uM using LSNLYHQGKFLQT as substrate after 40 mins in presence of [gamma-33ATP] by scintillation counting based radiometry assay relative to control
[7] = biological target: Mitogen-activated protein kinase kinase kinase kinase 4 (Homo sapiens) (UniProt O95819); assay: Inhibition of recombinant human MAP4K4 (1 to 328 residues) assessed as residual activity at 10 uM using RLGRDKYKTLRQI as substrate incubated for 40 mins in presence of [gamma-33ATP by scintillation counting based radiometry assay relative to control
[8] = biological target: Maternal embryonic leucine zipper kinase (Homo sapiens) (UniProt Q14680); assay: Inhibition of recombinant human MELK (1 to 340 residues) assessed as residual activity at 10 uM using KKLNRTLSFAEPG as substrate incubated for 40 mins in presence of [gamma-33ATP by scintillation counting based radiometry assay relative to control
[9] = biological target: Serine/threonine-protein kinase 4 (Homo sapiens) (UniProt Q13043); assay: Inhibition of recombinant full-length human MST1 assessed as residual activity at 10 uM using KKSRGDYMTMQIG as substrate measured after 40 mins in presence of [gamma33P]ATP by scintillation counting based radiometry assay relative to control
In short: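 Outsourced kinase profiling of MST1 by a commercial service (Eurofins); activity reported as mean ± SEM of 2 replicates.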

[10] = biological target: Serine/threonine-protein kinase NLK (Homo sapiens) (UniProt Q9UBE8); assay: Inhibition of recombinant human NLK (121 to end residues) assessed as residual activity at 10 uM using protein as substrate measured after 40 mins in presence of [gamma33P]ATP by scintillation counting based radiometry assay relative to control
[11] = biological target: Phosphorylase b kinase gamma catalytic chain, skeletal muscle/heart isoform (Homo sapiens) (UniProt Q16816); assay: Inhibition of recombinant full-length human PhKgamma1 assessed as residual activity at 10 uM using KKLNRTLSFAEPG as substrate incubated for 40 mins in presence of [gamma33P]ATP by scintillation counting based radiometry assay relative to control
[12] = biological target: cAMP-dependent protein kinase catalytic subunit alpha (Homo sapiens) (UniProt P17612); assay: Inhibition of recombinant human PKA assessed as residual activity at 10 uM relative to control
Homo sapiens = organism: Homo sapiens; assay: Inhibition of recombinant full length human PKBalpha S478G mutant assessed as residual activity at 10 uM using GRPRTSSFAEGKK as substrate incubated for 40 mins in presence of [gamma33P]ATP by scintillation counting based radiometry assay relative to control
[13] = system: Proto-oncogene tyrosine-protein kinase receptor Ret (Homo sapiens), P07949 [V804M]; assay: Inhibition of recombinant human Ret V804M mutant (658 to end residues) assessed as residual activity at 10 uM using KKKVSRSGLYRSPSMPENLNRPR as substrate incubated for 40 mins in presence of [gamma33P]ATP by scintillation counting based radiometry assay relative to control
[14] = biological target: Serine/threonine-protein kinase SBK1 (Homo sapiens) (UniProt Q52WX2); assay: Inhibition of recombinant full-length human SBK1 assessed as residual activity at 10 uM using KKLRRTLSVA as substrate incubated for 120 mins in presence of [gamma33P]ATP by scintillation counting based radiometry assay relative to control
[15] = biological target: Serine/threonine-protein kinase 33 (Homo sapiens) (UniProt Q9BYT3); assay: Inhibition of recombinant full-length human STK33 assessed as residual activity at 10 uM using myelin basic protein as substrate incubated for 40 mins in presence of [gamma33P]ATP by scintillation counting based radiometry assay relative to control
[16] = biological target: Transcription initiation factor TFIID subunit 1-like (Homo sapiens) (UniProt Q8IZX4); assay: Inhibition of recombinant human TAF1L (1428 to end residues) assessed as residual activity at 10 uM using RRRFRPASPLRGPPK as substrate incubated for 40 mins in presence of [gamma33P]ATP by scintillation counting based radiometry assay relative to control
[17] = biological target: Tribbles homolog 2 (Homo sapiens) (UniProt Q92519); assay: Inhibition of recombinant full-length human TRB2 assessed as residual activity at 10 uM using RRRFRPASPLRGPPK as substrate incubated for 120 mins in presence of [gamma33P]ATP by scintillation counting based radiometry assay relative to control
[18] = biological target: Serine/threonine-protein kinase VRK1 (Homo sapiens) (UniProt Q99986); assay: Inhibition of recombinant human VRK1 assessed as residual activity at 10 uM in presence of [gamma33P]ATP by scintillation counting based radiometry assay relative to control
Mus musculus = organism: Mus musculus; assay: Inhibition of recombinant full-length mouse PI3K p110/p85 H1047R mutant assessed as residual activity at 10 uM using phosphatidylinositol-4, 5-bisphosphate as substrate incubated for 40 mins in presence of [gamma33P]ATP by scintillation counting based radiometry assay relative to control

Sequence of Maternal embryonic leucine zipper kinase (Homo sapiens) (Q14680 whole entry, looked up, the tested form may be a part): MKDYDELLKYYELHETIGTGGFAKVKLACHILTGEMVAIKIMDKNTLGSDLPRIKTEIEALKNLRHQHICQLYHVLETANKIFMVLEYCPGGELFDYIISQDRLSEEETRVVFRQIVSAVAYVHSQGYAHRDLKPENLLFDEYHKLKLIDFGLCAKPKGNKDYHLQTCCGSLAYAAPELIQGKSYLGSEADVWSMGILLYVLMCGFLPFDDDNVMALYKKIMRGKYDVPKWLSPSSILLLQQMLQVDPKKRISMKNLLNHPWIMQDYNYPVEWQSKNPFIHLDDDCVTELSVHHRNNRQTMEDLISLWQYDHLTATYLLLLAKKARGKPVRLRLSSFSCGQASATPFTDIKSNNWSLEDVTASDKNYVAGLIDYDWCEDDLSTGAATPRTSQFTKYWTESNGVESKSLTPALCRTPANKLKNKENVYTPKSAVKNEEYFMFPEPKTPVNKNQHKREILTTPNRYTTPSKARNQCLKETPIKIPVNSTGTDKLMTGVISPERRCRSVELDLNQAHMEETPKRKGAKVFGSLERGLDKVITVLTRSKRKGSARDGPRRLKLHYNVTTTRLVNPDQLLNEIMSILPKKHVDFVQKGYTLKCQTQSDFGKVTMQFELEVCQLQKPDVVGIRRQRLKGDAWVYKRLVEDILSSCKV
Sequence of Serine/threonine-protein kinase B-raf (Homo sapiens), P15056 [V600E] (P15056 whole entry V600E): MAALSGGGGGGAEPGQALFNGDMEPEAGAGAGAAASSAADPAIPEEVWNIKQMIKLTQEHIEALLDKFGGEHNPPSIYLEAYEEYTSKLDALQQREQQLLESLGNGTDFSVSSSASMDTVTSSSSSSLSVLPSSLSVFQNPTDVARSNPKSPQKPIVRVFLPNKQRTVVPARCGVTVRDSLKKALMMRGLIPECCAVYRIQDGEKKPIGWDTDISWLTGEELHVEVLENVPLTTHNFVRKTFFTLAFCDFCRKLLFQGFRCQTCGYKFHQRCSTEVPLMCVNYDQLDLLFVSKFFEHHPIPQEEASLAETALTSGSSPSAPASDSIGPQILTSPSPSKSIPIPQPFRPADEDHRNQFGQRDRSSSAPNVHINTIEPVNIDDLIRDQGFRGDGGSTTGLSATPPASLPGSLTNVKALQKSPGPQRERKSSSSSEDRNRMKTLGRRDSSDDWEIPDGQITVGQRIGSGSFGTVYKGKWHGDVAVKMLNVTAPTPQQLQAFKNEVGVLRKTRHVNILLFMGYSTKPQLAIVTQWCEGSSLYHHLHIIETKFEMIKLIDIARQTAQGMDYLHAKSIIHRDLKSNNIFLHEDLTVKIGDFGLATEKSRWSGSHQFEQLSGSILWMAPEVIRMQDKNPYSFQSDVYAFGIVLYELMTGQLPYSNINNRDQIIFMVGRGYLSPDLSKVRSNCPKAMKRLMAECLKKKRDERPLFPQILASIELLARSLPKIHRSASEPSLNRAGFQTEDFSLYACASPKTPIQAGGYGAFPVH
Sequence of Serine/threonine-protein kinase NLK (Homo sapiens) (Q9UBE8 whole entry, canonical isoform): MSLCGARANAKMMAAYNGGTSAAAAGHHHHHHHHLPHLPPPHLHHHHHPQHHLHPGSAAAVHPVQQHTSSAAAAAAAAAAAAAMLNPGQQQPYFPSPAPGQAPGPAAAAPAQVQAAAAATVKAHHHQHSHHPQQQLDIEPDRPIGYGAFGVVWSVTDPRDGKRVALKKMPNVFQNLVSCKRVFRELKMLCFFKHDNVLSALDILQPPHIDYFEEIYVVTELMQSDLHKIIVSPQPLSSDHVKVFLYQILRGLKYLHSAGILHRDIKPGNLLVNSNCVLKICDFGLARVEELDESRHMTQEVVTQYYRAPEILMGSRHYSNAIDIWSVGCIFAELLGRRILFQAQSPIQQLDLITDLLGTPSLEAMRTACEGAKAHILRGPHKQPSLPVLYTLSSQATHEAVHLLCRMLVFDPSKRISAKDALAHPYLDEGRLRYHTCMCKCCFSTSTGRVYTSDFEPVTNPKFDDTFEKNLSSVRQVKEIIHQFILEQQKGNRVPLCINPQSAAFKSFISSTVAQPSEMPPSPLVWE
Sequence of Mitogen-activated protein kinase kinase kinase kinase 4 (Homo sapiens) (O95819 2-1239 limits assumed): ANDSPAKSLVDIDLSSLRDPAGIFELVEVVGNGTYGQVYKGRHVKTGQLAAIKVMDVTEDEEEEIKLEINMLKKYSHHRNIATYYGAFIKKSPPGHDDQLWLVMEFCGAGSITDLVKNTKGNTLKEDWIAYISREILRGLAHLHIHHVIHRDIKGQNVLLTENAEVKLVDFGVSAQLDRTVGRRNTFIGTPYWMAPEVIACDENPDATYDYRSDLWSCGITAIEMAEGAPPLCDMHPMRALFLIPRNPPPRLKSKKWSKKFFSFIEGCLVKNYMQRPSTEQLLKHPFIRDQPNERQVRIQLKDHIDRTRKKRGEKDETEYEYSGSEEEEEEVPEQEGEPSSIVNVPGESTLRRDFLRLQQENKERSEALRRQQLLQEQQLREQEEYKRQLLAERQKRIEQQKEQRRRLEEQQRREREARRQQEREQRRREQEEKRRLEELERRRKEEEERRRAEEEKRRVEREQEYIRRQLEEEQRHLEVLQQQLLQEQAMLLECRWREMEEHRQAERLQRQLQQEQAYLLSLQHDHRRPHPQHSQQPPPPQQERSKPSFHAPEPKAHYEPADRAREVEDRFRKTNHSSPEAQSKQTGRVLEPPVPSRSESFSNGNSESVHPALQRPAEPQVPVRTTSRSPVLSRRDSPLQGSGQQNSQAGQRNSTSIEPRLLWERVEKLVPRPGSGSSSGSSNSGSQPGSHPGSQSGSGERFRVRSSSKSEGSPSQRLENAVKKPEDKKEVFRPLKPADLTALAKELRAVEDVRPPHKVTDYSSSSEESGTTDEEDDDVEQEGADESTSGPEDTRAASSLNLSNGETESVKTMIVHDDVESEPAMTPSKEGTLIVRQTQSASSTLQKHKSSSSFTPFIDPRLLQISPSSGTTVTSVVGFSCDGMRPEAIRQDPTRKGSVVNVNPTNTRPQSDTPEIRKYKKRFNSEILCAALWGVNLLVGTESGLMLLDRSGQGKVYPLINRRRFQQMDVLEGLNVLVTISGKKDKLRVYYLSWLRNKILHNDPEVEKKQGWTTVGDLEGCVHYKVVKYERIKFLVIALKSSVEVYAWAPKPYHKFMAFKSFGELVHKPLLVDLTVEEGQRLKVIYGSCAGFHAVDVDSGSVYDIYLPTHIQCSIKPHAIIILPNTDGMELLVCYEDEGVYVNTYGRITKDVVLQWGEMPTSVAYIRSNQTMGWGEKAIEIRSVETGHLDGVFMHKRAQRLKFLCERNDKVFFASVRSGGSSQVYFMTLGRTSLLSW
Sequence of Death-associated protein kinase 1 (Homo sapiens) (P53355 whole entry, looked up, the tested form may be a part): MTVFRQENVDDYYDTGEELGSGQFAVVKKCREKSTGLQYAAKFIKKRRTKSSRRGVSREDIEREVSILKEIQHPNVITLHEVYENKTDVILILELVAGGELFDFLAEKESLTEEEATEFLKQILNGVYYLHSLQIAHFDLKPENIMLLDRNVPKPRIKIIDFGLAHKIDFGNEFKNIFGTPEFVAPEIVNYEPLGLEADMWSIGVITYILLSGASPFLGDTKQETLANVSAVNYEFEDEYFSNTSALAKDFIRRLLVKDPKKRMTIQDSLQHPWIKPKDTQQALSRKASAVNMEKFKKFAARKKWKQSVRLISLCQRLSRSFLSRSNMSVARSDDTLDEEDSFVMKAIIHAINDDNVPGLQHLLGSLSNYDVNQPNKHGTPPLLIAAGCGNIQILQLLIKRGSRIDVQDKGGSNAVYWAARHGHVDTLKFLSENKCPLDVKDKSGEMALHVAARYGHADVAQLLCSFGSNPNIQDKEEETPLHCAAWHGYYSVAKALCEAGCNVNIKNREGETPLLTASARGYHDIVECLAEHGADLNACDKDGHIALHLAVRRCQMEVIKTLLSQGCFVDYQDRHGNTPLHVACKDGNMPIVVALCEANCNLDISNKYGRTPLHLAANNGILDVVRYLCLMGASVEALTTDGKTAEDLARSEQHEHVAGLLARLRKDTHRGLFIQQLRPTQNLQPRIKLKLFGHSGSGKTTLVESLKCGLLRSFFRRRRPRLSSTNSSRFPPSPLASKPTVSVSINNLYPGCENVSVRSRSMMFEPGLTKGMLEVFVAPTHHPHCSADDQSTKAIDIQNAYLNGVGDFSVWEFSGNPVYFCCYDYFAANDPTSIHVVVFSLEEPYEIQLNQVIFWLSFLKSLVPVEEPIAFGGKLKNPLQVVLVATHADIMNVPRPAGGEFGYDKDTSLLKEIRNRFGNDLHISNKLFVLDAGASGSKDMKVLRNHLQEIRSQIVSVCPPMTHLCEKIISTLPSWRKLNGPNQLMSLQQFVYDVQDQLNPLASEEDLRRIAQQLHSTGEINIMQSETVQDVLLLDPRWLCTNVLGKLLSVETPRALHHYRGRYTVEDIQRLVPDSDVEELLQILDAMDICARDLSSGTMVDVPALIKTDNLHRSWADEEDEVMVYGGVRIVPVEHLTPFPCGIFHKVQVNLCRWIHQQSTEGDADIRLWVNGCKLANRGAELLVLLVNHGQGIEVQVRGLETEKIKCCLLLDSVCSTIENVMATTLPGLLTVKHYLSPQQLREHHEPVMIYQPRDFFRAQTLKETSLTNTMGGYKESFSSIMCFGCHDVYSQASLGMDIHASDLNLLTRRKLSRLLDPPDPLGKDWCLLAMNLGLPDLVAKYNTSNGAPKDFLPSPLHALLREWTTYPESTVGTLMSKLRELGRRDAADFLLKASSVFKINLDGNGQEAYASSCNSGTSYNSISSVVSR
Sequence of Serine/threonine-protein kinase 4 (Homo sapiens) (Q13043 whole entry): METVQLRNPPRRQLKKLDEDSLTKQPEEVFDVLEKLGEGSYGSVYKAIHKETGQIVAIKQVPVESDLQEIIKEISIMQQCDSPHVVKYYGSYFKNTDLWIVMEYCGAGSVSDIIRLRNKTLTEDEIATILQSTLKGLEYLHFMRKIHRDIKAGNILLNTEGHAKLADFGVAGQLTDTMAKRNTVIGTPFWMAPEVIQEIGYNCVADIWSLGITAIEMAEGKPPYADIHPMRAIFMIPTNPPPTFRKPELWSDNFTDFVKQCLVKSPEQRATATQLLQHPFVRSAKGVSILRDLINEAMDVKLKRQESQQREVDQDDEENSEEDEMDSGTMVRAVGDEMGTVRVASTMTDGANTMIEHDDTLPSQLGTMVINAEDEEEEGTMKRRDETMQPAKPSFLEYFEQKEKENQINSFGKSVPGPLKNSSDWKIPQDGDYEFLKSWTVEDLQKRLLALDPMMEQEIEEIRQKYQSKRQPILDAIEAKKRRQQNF

SMILES: C[C@@H](c1ccccc1)n1nnc2cnc3ccc(-c4cnc5[nH]ccc5c4)cc3c21
- inhibition (A549): Dose-dependent effect
- Activity [1]: 80%
- Activity [2]: 64%
- Activity [3]: 82%
- Activity [4]: 84%
- Activity [5]: 96%
- Activity [6]: 91%
- Activity [7]: 34%
- Activity [8]: 25%
- Activity [9]: 73%
- Activity [10]: 43%
- Activity [11]: 70%
- Activity [12]: 82%
- Activity (Homo sapiens): 80%
- Activity [13]: 69%
- Activity [14]: 113%
- Activity [15]: 91%
- Activity [16]: 85%
- Activity [17]: 86%
- Activity [18]: 96%
- Activity (Mus musculus): 5%
